Experimental data pooled from the literature.
Compare with care: the assays were run in different laboratories.
Cell line: MCF7
Observed: cell growth or viability

SMILES	assay	conditions	quantity	result
CCOC(=O)c1nn(-c2cccc(Cl)c2)/c(=N/N=C(\C)c2ccc(NC(=O)c3ccc(Cl)cc3)cc2)s1	MTT	0.312 µM	viability	10.3%
CC(=NNC(=O)c1ccc(N)cc1)c1ccc(Nc2nnc(-c3ccc(Cl)cc3)c3ccccc23)cc1	MTT	0.625 µM	cell death	56%
C[C@@H]1CC[C@@H]([C@](C)(O)CNCc2cccc3ccccc23)[C@H](OCc2ccccc2)C1	MTT	10 µM, 72 h	inhibition	61.5%
COc1ccc(-c2cc(-c3cccc(Br)c3)c3c(=O)[nH]c(=O)[nH]c3n2)cc1	MTT	48 h	IC50	13.7 µM
CC(=O)c1nn(-c2ccc(C)cc2)/c(=N/N=C(\C)c2ccc(NC(=O)c3ccccc3)cc2)s1	MTT	0.625 µM	viability	4.79%
C[C@@H]1CC[C@@H]([C@@](O)(CNCc2ccccc2)COCc2ccccc2)[C@H](OCc2ccccc2)C1	MTT	30 µM, 72 h	inhibition	96.4%
CCOC(=O)c1nn(-c2cccc(Cl)c2)/c(=N/N=C(\C)c2ccc(NC(=O)c3ccccc3)cc2)s1	MTT	0.625 µM	viability	2.63%
CC(=NNC(=O)c1ccccc1)c1ccc(Nc2nnc(-c3ccc(Cl)cc3)c3ccccc23)cc1	MTT	5 µM, 24 h	viability	5.18%
C[C@@H]1CC[C@@H]([C@](O)(CNCc2cccc3ccccc23)COCc2ccccc2)[C@H](OCc2ccccc2)C1	MTT	30 µM, 72 h	inhibition	87.7%
CO[C@H]1C[C@@H]2CC[C@@H](C)[C@@](O)(O2)C(=O)C(=O)N2CCCC[C@H]2C(=O)O[C@H]([C@H](C)C[C@@H]2CC[C@@H](OCCO)[C@H](OC)C2)CC(=O)[C@H](C)/C=C(\C)[C@@H](O)[C@@H](OC)C(=O)[C@H](C)C[C@H](C)/C=C/C=C/C=C/1C		5 days	EC50	0.0014 µM
CC(=O)Nc1ccc(/C(C)=N/N=c2\sc(C(C)=O)nn2-c2ccc(C)cc2)cc1	MTT	0.312 µM	viability	99.7%
COc1ccc(CNC[C@](O)(COCc2ccc(OC)cc2)[C@@H]2CC[C@@H](C)C[C@H]2OCc2ccc(OC)cc2)cc1	MTT	30 µM, 72 h	inhibition	101%
CC(=O)Nc1ccc(Oc2nnc(-c3ccc(Cl)cc3)c3ccccc23)cc1	MTT	2.5 µM	cell death	94.2%
CC(=O)c1nn(-c2ccccc2Cl)/c(=N/N=C(\C)c2ccc(NC(=O)c3ccccc3)cc2)s1	MTT	0.156 µM	viability	9.62%
O=C(Nc1ccc(Oc2nnc(-c3ccc(Cl)cc3)c3ccccc23)cc1)c1cccc([N+](=O)[O-])c1	MTT	5 µM	cell death	92.1%
COc1ccc(-c2cc(-c3ccc(C)cc3)nc3c2c(=O)n(C)c(=O)n3C)cc1OC	MTT	48 h	IC50	29.5 µM
COc1ccc(COC[C@@](O)(CNCc2ccc(F)cc2)[C@@H]2CC[C@@H](C)C[C@H]2OCc2ccc(OC)cc2)cc1	MTT	30 µM, 72 h	inhibition	101%
O=C(Nc1ccccc1)Nc1ccc(Oc2nnc(-c3ccc(Cl)cc3)c3ccccc23)cc1	MTT	0.625 µM	cell death	95.4%
C[C@@H]1CC[C@@H]([C@](C)(O)CNCc2ccccc2F)[C@H](OCc2ccccc2)C1	MTT	10 µM, 72 h	inhibition	39%
CC(=NNC(N)=S)c1ccc(Nc2nnc(-c3ccc(Cl)cc3)c3ccccc23)cc1	MTT	1.25 µM	cell death	94.5%
